The source of these data is ChEMBL document CHEMBL4414562, “Discovery of the First in Vivo Active Inhibitors of the Soluble Epoxide Hydrolase Phosphatase Domain” (J Med Chem, 2019).

A short description of test [1]: Inhibition of hexa-His-tagged human soluble epoxide hydrolase N-terminal phosphatase domain expressed in Escherichia coli BL21(DE3) pre-incubated for 30 mins before FDP substrate addition by fluorescence based assay.
In test [2] the target is T1, Oxysterols receptor LXR-beta (Homo sapiens) (UniProt P55055).
T1 sequence (whole entry): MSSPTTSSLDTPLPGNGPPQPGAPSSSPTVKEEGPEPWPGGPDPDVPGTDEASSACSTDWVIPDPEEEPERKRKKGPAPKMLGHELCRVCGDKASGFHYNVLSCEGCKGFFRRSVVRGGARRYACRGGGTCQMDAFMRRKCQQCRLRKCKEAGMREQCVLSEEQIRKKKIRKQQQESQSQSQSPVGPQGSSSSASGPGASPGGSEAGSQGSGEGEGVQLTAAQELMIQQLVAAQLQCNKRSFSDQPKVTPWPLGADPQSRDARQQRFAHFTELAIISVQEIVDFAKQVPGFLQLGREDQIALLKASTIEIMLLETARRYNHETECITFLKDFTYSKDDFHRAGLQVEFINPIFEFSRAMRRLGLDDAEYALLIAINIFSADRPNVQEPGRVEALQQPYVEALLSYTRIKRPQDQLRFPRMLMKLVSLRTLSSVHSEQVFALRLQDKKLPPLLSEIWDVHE
Put plainly: Activation of Gal4-fused human LXRbeta LBD transfected in HEK293T cells at 10 uM after 12 to 14 hrs by luciferase reporter gene assay. Type of test: cell-based. The essentials: (§1)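 Gal4–human nuclear receptor LBD fusion (pFA-CMV-hNR-LBD) co-transfected with pFR-Luc and pRL-SV40 (Lipofectamine LTX) into HEK293T cells seeded the day before. 5 h post-transfection, compound added in Opti-MEM with 0.1% DMSO and incubated 12−14 h. Dual-Glo firefly/Renilla luciferase read. Activation expressed relative to reference agonist at 1 μM. Triplicates, ≥3 independent experiments.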
(A reporter such as luciferase makes a cellular process visible.)

Test [3] deals with T2, Retinoic acid receptor RXR-alpha (Homo sapiens) (UniProt P19793).
T2 sequence (whole entry): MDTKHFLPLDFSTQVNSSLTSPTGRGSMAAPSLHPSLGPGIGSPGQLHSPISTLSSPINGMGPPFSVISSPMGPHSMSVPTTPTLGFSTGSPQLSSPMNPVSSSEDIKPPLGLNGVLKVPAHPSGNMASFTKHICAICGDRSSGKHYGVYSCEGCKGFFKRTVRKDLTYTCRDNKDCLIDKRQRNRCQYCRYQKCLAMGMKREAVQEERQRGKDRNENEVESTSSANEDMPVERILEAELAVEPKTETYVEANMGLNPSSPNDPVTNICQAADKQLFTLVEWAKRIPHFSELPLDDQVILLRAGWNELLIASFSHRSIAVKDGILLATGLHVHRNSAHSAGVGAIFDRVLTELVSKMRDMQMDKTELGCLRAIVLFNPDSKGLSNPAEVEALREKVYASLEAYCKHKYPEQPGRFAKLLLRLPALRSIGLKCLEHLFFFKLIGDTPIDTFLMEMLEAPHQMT
The experiment in a line: Activation of Gal4-fused human RXRalpha LBD transfected in HEK293T cells at 10 uM after 12 to 14 hrs by luciferase reporter gene assay. The test is classed as cell-based. The essentials:
as §1

Test [4] has as its target T3, Bifunctional epoxide hydrolase 2 (Mus musculus, UniProt P34914).
T3 sequence (P34914 whole entry): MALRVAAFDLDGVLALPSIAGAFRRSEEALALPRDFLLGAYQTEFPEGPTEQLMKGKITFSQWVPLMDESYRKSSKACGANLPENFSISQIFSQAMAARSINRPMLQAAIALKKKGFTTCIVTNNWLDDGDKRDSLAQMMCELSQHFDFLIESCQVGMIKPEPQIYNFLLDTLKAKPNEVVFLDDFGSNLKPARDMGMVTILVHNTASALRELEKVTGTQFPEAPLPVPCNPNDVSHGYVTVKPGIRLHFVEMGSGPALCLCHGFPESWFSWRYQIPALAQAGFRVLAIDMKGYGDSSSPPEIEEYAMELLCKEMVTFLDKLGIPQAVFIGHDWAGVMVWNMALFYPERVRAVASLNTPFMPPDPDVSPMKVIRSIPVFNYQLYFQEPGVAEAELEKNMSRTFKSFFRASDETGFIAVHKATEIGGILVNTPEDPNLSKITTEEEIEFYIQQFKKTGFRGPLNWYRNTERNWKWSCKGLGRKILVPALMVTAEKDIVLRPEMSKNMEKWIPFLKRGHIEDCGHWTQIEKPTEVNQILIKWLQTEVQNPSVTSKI
Put plainly: Inhibition of hydrolase activity of full length mouse soluble epoxide hydrolase pre-incubated for 30 mins before PHOME substrate addition by fluorescence based assay. The procedure, abridged:
(§2)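 Hydrolase assay with 0.1 μM full-length enzyme in Bis-Tris pH 7 containing 0.1 mg/mL BSA and 0.01% Triton X-100. […] Reaction started with PHOME (50 μM final). 6-Methoxynaphthaldehyde fluorescence (ex 330/em 465 nm) read every minute for 45 min. Triplicates.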

In test [5] the target is T4, Bifunctional epoxide hydrolase 2 (Rattus norvegicus, UniProt P80299).
T4 sequence (P80299 whole entry): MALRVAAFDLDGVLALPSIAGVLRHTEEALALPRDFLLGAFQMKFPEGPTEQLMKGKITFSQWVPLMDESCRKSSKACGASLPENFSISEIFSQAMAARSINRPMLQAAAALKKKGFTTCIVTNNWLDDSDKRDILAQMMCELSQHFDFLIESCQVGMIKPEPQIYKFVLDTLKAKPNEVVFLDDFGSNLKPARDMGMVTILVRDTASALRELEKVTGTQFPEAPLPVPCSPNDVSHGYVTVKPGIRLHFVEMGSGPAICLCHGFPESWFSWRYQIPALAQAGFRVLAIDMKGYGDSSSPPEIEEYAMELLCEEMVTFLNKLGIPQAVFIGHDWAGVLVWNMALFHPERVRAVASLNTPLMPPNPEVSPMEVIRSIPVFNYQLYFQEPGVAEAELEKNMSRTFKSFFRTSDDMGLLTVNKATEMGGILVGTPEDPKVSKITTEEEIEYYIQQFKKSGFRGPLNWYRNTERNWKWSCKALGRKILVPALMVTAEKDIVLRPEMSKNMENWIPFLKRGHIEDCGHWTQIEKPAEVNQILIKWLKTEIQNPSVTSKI
Put plainly: Inhibition of hydrolase activity of full length rat soluble epoxide hydrolase pre-incubated for 30 mins before PHOME substrate addition by fluorescence based assay. The procedure, abridged:
as §2

Active and inactive are the calls of the source. The calls are words filed in the database; no cut-off is given here.

As for `O=C(O)CCCc1nc(-c2ccc(Cl)c(Cl)c2)c(-c2ccccc2)o1`, the IC50 (as a rule, the concentration that inhibits the measured activity by half) was 0.058 µM in test [1], above 30 µM in test [4] and above 30 µM in test [5]. Further, in test [2], the result was inactive. The molecule also returned an Activity in test [3] of 77%.

In the case of `O=C(O)CCc1nc(-c2ccccc2)c(-c2ccccc2)o1` [OXAPROZIN], the values for the 50% inhibitory concentration (IC50) in test [1], in test [4] and in test [5] were 5 µM, above 300 µM and above 300 µM, respectively. Also, in test [2], the result was inactive. The same molecule returned an Activity in test [3] of 14.4%.
